Source: ChEMBL document CHEMBL1133092, “Drug delivery systems based on trimethyl lock lactonization: poly(ethylene glycol) prodrugs of amino-containing compounds” (J Med Chem, 2000)

Experiments:
[1] = Half life in Cell media; assay type: ADME
[2] = system: M109; assay: In vivo screening in M109 syngeneic solid mouse tumor model (i.p.); assay type: functional
Method in brief: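 Female balb/c mice (20-25 g) implanted subcutaneously in the left flank with about 1 × 10^6 M109 cells on day 0. Dosed intraperitoneally at 3 mg/kg/dose (DNR content) on days 1 and 4; 6 per group with untreated controls. % T/C of median tumor volumes taken when control median reached ~2000 mm3.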

[3] = system: M109; assay: In vivo screening in M109 syngeneic solid mouse tumor model (i.v.); assay type: functional
Method in brief: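 Female balb/c mice (20-25 g) implanted subcutaneously in the left flank with about 1 × 10^6 M109 cells on day 0. Dosed intravenously at 3 mg/kg/dose (DNR content) on days 3 and 6; 6 per group with untreated controls. % T/C of median tumor volumes taken when control median reached ~2000 mm3.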

[4] = Half life in buffer at pH 7.4.; assay type: ADME
Method in brief: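 Conjugate dissolved at 5 mg/mL in 0.1 M pH 7.4 PBS and incubated at 37 °C for various periods. Analysed by HPLC with UV detection at 254 nm (DNR) or 280 nm (ara-C). Run in duplicate.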

[5] = Half life in Rat plasma; assay type: ADME
Method in brief: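 Conjugate dissolved in distilled water (20 mg/100 µL), then 900 µL rat plasma added. Aliquots incubated at 37 °C for various times, quenched with methanol-acetonitrile (1:1) and filtered. Remaining conjugate measured by HPLC with UV detection at 254 nm (DNR) or 280 nm (ara-C). Run in duplicate. t1/2 calculated from α phase.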

[6] = system: P388; assay: Growth Inhibition of P388/0 cell lines.; assay type: functional, cell-based; settings: Mus musculus
Method in brief: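 P388/0 murine leukemia cells seeded at 2 × 10^3 cells/well, exposed to serial dilutions for 3 days at 37 °C, 5% CO2. Alamar Blue then added and plates read after a further 4 h at 37 °C. IC50 taken from absorbance vs dilution factor plots.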

Compound	half-life [1] [min]	T/C [2] [%]	T/C [3] [%]	half-life [4] [min]	half-life [5] [min]	IC50 [6] [nM]
CCC(=O)NC(C)C(=O)Oc1cc(C)cc(C)c1C(C)(C)CC(=O)NC1CC(O[C@H]2C[C@](O)(C(C)=O)Cc3c(O)c4c(c(O)c32)C(=O)c2c(OC)cccc2C4=O)OC(C)C1O (stereo not given in full)	840	62.8	92.5	> 1440	114	43
CCC(=O)NCCC(=O)Oc1c(C)ccc(C)c1C(C)(C)CC(=O)NC1CC(O[C@H]2C[C@](O)(C(C)=O)Cc3c(O)c4c(c(O)c32)C(=O)c2c(OC)cccc2C4=O)OC(C)C1O (stereo not given in full)	5640	114.8	31.6	> 1440	480	411
CCC(=O)NCCOCCOC(=O)Oc1cc(C)cc(C)c1C(C)(C)CC(=O)NC1CC(O[C@H]2C[C@](O)(C(C)=O)Cc3c(O)c4c(c(O)c32)C(=O)c2c(OC)cccc2C4=O)OC(C)C1O (stereo not given in full)	2280	57.1	118.4	> 1440	66	142
CCC(=O)NCCC(=O)Oc1cc(C)cc(C)c1C(C)(C)CC(=O)NC1CC(O[C@H]2C[C@](O)(C(C)=O)Cc3c(O)c4c(c(O)c32)C(=O)c2c(OC)cccc2C4=O)OC(C)C1O (stereo not given in full)	4800	101.2	63.7	> 1440	12	203
CCC(=O)NC(C)C(=O)Oc1c(C)ccc(C)c1C(C)(C)CC(=O)NC1CC(O[C@H]2C[C@](O)(C(C)=O)Cc3c(O)c4c(c(O)c32)C(=O)c2c(OC)cccc2C4=O)OC(C)C1O (stereo not given in full)	2160	153.6	52.5	> 1440	1260	389
